Assay results published in ChEMBL document CHEMBL3259661, “Identification of a neuroprotective and selective butyrylcholinesterase inhibitor derived from the natural alkaloid evodiamine” (Eur J Med Chem, 2014).
Calls of active or inactive are those of the source. No cut-off for these calls is given here.

Experiments:
Acetylcholinesterase = Acetylcholinesterase (Electrophorus electricus, UniProt O42275); assay: Inhibition of electric eel AChE by Ellman's method
In short: (§1)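 Ethanol stocks diluted into assay, highest final concentration 10^-4 M. For curves, at least five concentrations (normally 10^-4 to 10^-9 M), each in triplicate; at least 3 independent determinations.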

Cholinesterase = Cholinesterase (Equus caballus, UniProt P81908); assay: (§2) Inhibition of equine serum BChE by Ellman's method; in short: as §1
Chain of Cholinesterase (P81908 whole entry): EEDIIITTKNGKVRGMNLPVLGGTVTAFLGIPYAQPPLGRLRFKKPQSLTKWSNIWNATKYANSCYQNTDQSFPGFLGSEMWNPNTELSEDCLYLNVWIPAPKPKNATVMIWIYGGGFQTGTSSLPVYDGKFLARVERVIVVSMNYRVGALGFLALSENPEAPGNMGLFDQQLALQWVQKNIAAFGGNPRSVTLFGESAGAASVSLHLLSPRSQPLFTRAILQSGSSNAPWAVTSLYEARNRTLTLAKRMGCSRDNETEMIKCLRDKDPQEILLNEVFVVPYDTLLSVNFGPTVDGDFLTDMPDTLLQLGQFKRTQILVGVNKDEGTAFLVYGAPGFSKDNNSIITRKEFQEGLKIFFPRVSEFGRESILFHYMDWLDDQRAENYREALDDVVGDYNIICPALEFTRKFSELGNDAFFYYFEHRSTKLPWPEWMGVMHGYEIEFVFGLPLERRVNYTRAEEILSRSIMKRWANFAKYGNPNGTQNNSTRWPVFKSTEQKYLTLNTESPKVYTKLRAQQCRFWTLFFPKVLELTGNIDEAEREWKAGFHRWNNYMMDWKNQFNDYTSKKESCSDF

[1] = biological target: Cholinesterase (Equus caballus) (UniProt P81908); assay: Inhibition of equine serum BChE at 10 uM by Ellman's method
Chain of Cholinesterase (Equus caballus) (P81908 whole entry): as above

[2] = biological target: Acetylcholinesterase (Electrophorus electricus) (UniProt O42275); assay: Inhibition of electric eel AChE at 10 uM by Ellman's method
Chain of Acetylcholinesterase (Electrophorus electricus) (O42275 24-633 limits assumed): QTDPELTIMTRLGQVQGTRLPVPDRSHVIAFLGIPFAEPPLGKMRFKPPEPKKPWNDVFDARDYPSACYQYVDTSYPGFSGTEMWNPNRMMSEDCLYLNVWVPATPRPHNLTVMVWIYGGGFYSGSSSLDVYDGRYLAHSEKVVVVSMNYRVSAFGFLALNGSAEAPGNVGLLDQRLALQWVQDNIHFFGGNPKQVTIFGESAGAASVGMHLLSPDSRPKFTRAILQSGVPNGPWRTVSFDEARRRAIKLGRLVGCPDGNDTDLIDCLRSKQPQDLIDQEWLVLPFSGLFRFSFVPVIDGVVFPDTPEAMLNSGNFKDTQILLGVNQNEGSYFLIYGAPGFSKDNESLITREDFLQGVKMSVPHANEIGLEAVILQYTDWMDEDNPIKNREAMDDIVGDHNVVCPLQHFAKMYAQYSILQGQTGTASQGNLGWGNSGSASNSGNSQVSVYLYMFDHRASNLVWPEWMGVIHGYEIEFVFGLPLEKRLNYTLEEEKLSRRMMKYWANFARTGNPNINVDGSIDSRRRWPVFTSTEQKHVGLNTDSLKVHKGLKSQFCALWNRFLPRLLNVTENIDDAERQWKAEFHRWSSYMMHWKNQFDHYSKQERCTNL

[3] = Selectivity ratio of IC50 for Electrophorus electricus acetylcholinesterase to IC50 for equine serum butyrylcholinesterase
In short: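 Ratio IC50(AChE)/IC50(BChE), with both IC50s from Ellman assays (electric eel AChE, equine serum BChE, 25 °C, 412 nm, at least five concentrations in triplicate, at least 3 independent determinations).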

HT-22 [4] = assay: Neuroprotection against glutamate challenged mouse HT22 cells assessed as reduction in cell viability at 5 uM after 48 hrs by MTT assay; format: functional, cell-based
HT-22 [5] = assay: Neurotoxicity against mouse HT22 cells assessed as reduction in cell viability at 25 uM […] by MTT assay; format: toxicity, cell-based; settings: ht-22, 25 µM
[6] = Antioxidant activity in phosphate buffer assessed as scavenging activity against peroxy radicals at pH 7.4 by ORAC-FL method relative to trolox; format: functional
In short: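 ORAC-FL in 75 mM phosphate buffer pH 7.4, 37 °C; sample with fluorescein (300 nM final) preincubated 15 min, then AAPH (12 mM final) added; fluorescence read every 60 s for 90 min (ex 485/em 535 nm). Blank and Trolox calibration in each assay; AUC from blank-normalised decay curves; expressed as Trolox equivalents.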

HT-22 [7] = assay: Neuroprotection against glutamate challenged mouse HT22 cells assessed as reduction in cell viability at 1 to 25 uM after 48 hrs by MTT assay; format: functional, cell-based
In short: (§3)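 Murine hippocampal HT-22 cells grown in high-glucose DMEM + 10% heat-inactivated FCS, 37 °C, 5% CO2. Seeded 5 × 10³/well, cultured 24 h, then 24 h with compound (DMSO stock, final DMSO ≤0.1%) plus 5 mM glutamate. MTT (4 mg/mL stock diluted 1:10) for 3 h, 10% SDS lysis, absorbance 560 nm next day. Viability as % of untreated control. Means ± SD, ≥3 independent experiments.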

[8] = biological target: Cholinesterase (Equus caballus) (UniProt P81908); assay: as §2; settings: TDE = time-dependent effect; in short: as §1
[9] = biological target: Cholinesterase (Equus caballus) (UniProt P81908); assay: Binding affinity to equine serum BChE assessed as compound-enzyme complex stability
In short: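 Kinetic study on equine serum BChE with time-dependent inhibition followed to steady state (60 min); equilibrium constant of inhibitor–BChE complex (K_C) and carbamoylation rate constant (k3) determined.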

HT-22 [10] = assay: Neurotoxicity against mouse HT22 cells assessed as reduction in cell viability at 1 to 10 uM […] by MTT assay; format: toxicity, cell-based; settings: ht-22, 10 µM
HT-22 [11] = assay: Neuroprotection against glutamate challenged mouse HT22 cells assessed as reduction in cell viability at 5 to 10 uM after 48 hrs by MTT assay; format: functional, cell-based; in short: as §3
[12] = biological target: Acetylcholinesterase (Electrophorus electricus) (UniProt O42275); assay: Inhibition of electric eel AChE at 100 uM by Ellman's method
[13] = biological target: Cholinesterase (Equus caballus) (UniProt P81908); assay: Inhibition of equine serum BChE at 100 uM by Ellman's method
HT-22 [14] = assay: Neurotoxicity against mouse HT22 cells assessed as reduction in cell viability at 1 to 25 uM […] by MTT assay; format: toxicity, cell-based; settings: ht-22, 25 µM

Chain of Acetylcholinesterase (O42275 whole entry): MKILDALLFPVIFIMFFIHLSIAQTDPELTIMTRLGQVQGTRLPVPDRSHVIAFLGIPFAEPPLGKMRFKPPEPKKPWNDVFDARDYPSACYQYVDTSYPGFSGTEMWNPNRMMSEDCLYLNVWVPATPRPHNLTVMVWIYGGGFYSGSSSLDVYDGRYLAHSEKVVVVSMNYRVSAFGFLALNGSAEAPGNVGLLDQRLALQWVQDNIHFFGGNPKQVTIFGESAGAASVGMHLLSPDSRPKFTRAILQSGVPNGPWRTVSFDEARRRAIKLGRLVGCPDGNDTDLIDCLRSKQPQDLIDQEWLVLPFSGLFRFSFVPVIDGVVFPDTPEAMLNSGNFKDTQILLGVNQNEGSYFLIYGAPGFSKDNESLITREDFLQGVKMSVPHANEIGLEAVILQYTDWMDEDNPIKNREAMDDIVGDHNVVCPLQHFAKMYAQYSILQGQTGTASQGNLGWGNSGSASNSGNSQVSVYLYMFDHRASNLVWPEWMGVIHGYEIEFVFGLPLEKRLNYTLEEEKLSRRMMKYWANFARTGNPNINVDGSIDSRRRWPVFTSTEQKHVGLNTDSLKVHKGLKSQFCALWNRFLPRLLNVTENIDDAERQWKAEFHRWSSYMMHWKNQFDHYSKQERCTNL

Row | Compound | IC50 (Acetylcholinesterase) [µM] | IC50 (Cholinesterase) [µM] | inhibition [1] [%] | inhibition [2] [%] | Ratio IC50 [3] | other results
1 | COc1cccc(NC(=O)Oc2ccc3c(c2)CN2CCc4c([nH]c5ccccc45)C2N3C)c1 (stereo not given) | > 10 | > 10 | 30 | 19 | – | –
2 | CN1c2ccccc2C(=O)N2CCc3c([nH]c4ccccc34)C21 (stereo not given) | > 10 | 4.62 | 5.34 | 37 | > 2.16 | –
3 | CCNC(=O)Oc1ccc2c(c1)CN1CCc3c([nH]c4ccccc34)C1N2C (stereo not given) | > 10 | 1.03 | 5.99 | 26 | > 9.71 | –
4 | O=c1c(O)c(-c2ccc(O)c(O)c2)oc2cc(O)cc(O)c12 | – | – | – | – | – | Activity (HT-22 [4]): Active
5 | CCCCCCCNC(=O)Oc1ccc2c(c1)CN1CCc3c([nH]c4ccccc34)C1N2C (stereo not given) | > 10 | 0.077 | 7.11 | 17 | > 130 | Activity (HT-22 [5]): Toxic; ORAC value (Trolox equivalents) [6]: 1.75; Activity (HT-22 [7]): Active; inhibition [8]: tde; K [9]: 492 nM; Activity (HT-22 [10]): Non-toxic
6 | CN1c2ccccc2CN2CCc3c([nH]c4ccccc34)C21 (stereo not given) | > 10 | 2.68 | 5.57 | 24 | > 3.73 | ORAC value (Trolox equivalents) [6]: 2.32; Activity (HT-22 [11]): Active
7 | CC(C)c1ccc(NC(=O)Oc2ccc3c(c2)CN2CCc4c([nH]c5ccccc45)C2N3C)cc1 (stereo not given) | > 10 | > 10 | 41 | 13 | – | –
8 | CN1c2ccc(OCc3ccccc3)cc2C(=O)N2CCc3c([nH]c4ccccc34)C21 (stereo not given) | 3.01 | 0.88 | 6.07 | 5.52 | 3.42 | –
9 | CC(C)c1ccc(NC(=O)Oc2ccc3c(c2)C(=O)N2CCc4c([nH]c5ccccc45)C2N3C)cc1 (stereo not given) | > 10 | > 10 | 7 | 14 | – | –
10 | COc1cccc(NC(=O)Oc2ccc3c(c2)C(=O)N2CCc4c([nH]c5ccccc45)C2N3C)c1 (stereo not given) | > 10 | > 10 | 3 | 15 | – | –
11 | CN1c2ccc(OC(=O)NCc3ccccc3)cc2C(=O)N2CCc3c([nH]c4ccccc34)C21 (stereo not given) | > 10 | > 10 | 15 | 10 | – | –
12 | CCNC(=O)Oc1ccc2c(c1)C(=O)N1CCc3c([nH]c4ccccc34)C1N2C (stereo not given) | > 10 | > 10 | 21 | 15 | – | –
13 | CN1c2ccc(O)cc2CN2CCc3c([nH]c4ccccc34)C21 (stereo not given) | > 100 | 19.3 | 4.71 | – | > 5.17 | Activity (HT-22 [5]): Toxic; inhibition [12]: 43%; ORAC value (Trolox equivalents) [6]: 3.55; Activity (HT-22 [7]): Active; inhibition [13]: 47%; Activity (HT-22 [10]): Non-toxic
14 | CCCCNC(=O)Oc1ccc2c(c1)CN1CCc3c([nH]c4ccccc34)C1N2C (stereo not given) | > 10 | 3.97 | 5.4 | 47 | > 2.52 | –
15 | CCCCCCCNC(=O)Oc1ccc2c(c1)C(=O)N1CCc3c([nH]c4ccccc34)C1N2C (stereo not given) | – | – | – | – | – | ORAC value (Trolox equivalents) [6]: 0.32; Activity (HT-22 [7]): Active; Activity (HT-22 [14]): Toxic
16 | CCCCNC(=O)Oc1ccc2c(c1)C(=O)N1CCc3c([nH]c4ccccc34)C1N2C (stereo not given) | > 10 | > 10 | 12 | 10 | – | –
17 | CN1c2ccc(OC(=O)NCc3ccccc3)cc2CN2CCc3c([nH]c4ccccc34)C21 (stereo not given) | > 10 | 2.15 | 5.67 | 34 | > 4.65 | –
18 | CNC(=O)Oc1ccc2c(c1)[C@]1(C)CCN(C)[C@@H]1N2C | – | – | 7.22 | 8.11 | – | –
19 | CN1c2ccc(O)cc2C(=O)N2CCc3c([nH]c4ccccc34)C21 (stereo not given) | > 100 | > 100 | – | 29 | – | –
